Where two headings read alike, the source gives them in different places.
Assays:
[1] = test system: NCI-H460 (lung cancer); test: MTT cell cytotoxicity assay, NCI-H460; assay type: cell-based; details: Homo sapiens, NCI-H460, 48 h, read-out: NCI-H460 IC50 ± S.D
Summary of the method: (§1)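 Cells maintained in high-glucose DMEM with 2 mM L-glutamine, 10% FBS and 1% antibiotics, passaged before 70% confluency. Seeded at 10 000/well, left overnight at 37 °C, washed, then exposed to a range of test compound concentrations for 48 h. MTT (0.5 mg/mL as added) for 4 h, formazan dissolved in DMSO, OD 570 nm. IC50 fitted from percent inhibition.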

[2] = test system: CAL-27 (oral cancer); test: MTT cell cytotoxicity assay, CAL-27; assay type: cell-based; details: Homo sapiens, CAL-27, 48 h, read-out: CAL-27 IC50 ± S.D
Summary of the method: as §1

[3] = test system: NIH-3T3 (mouse normal fibroblast); test: MTT cell cytotoxicity assay, NIH-3T3; assay type: cell-based; details: read-out: NIH-3T3 IC50 ± S.D
Summary of the method: as §1

[4] = test system: K. pneumoniae (ATCC 13882); test: crystal violet biofilm inhibition assay, K. pneumoniae; assay type: cell-based, Klebsiella pneumoniae; details: for K. pneumonia % inhibition ± S.D: biofilm inhibition at 250 μM; for K. pneumonia MBIC dose: biofilm inhibitory concentration, 24 h, crystal violet
Summary of the method: (§2)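 Strains cultured in tryptone soya broth or agar. Test compound twofold serially diluted (500–1 μM) in TSB and inoculated at 5 x 10^5 CFU/mL. Incubated 24 h at 37 °C. Medium discarded and wells washed with sterile water, then stained with 0.1% w/v crystal violet for 15 min. Washed and air-dried; bound dye taken up in 30% v/v acetic acid. A590 gave percent biofilm inhibition.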

[5] = test system: A. baumannii (ATCC 19606); test: crystal violet biofilm inhibition assay, A. baumannii; assay type: cell-based, Acinetobacter baumannii; details: for A. baumannii MBIC dose: biofilm inhibitory concentration, 24 h, crystal violet
Summary of the method: as §2

[6] = test system: S. aureus (NCTC 6571); test: crystal violet biofilm inhibition assay, S. aureus; assay type: cell-based, Staphylococcus aureus; details: biofilm inhibition at 500 μM
Summary of the method: as §2

[7] = test system: E. coli (ATCC 25922); test: crystal violet biofilm inhibition assay, E. coli; assay type: cell-based, Escherichia coli; details: for E. coli % Inhibition ± S.D: biofilm inhibition at 250 μM; for E. coli MBIC dose: biofilm inhibitory concentration, 24 h, crystal violet
Summary of the method: as §2

Structure (SMILES)	IC50 [1] [µM]	IC50 [2] [µM]	IC50 ([3]; Mus musculus, NIH3T3, 48 h) [µM]	K. pneumonia % inhibition ± S.D [4] [%]	K. pneumonia MBIC dose [4] [µM]	A. baumannii % Inhibition ± S.D ([5]; biofilm inhibition at 250 μM) [%]	A. baumannii MBIC dose [5] [µM]	S. aureus % Inhibition ± S.D [6]	E. coli % Inhibition ± S.D [7] [%]	E. coli MBIC dose [7] [µM]	A. baumannii % Inhibition ± S.D ([5]; biofilm inhibition at 125 μM) [%]	IC50 ([3]; MTT, 48 h treatment, normal mouse fibroblast) [µM]
O=c1[nH]cc(F)c(=O)[nH]1 [5-fluorouracil]	4.54 ± 1.67	2.41 ± 0.89	> 100	–	–	–	–	–	–	–	–	–
O.O.O.O.O=C([O-])Cc1ccccc1Nc1c(Cl)cccc1Cl.O=C([O-])Cc1ccccc1Nc1c(Cl)cccc1Cl.[K+].[K+].c1cnc2c(c1)ccc1cccnc12.c1cnc2c(c1)ccc1cccnc12 [Complex 2, [K2(phen)2(dcf)2(H2O)4]]	–	–	–	77.26 ± 0.063	250	86.158 ± 0.068	250	–1.497 ± 0.288%	72 ± 0.091	250	–	–
O.O.O=C([O-])Cc1ccccc1Nc1c(Cl)cccc1Cl.[Li+].c1cnc2c(c1)ccc1cccnc12 [Complex 3, [Li(phen)(H2O)2][dcf]]	–	–	–	77.91 ± 0.062	250	–	125	3.306 ± 0.166%	76.22 ± 0.026	250	87.924 ± 0.073	135 ± 4.96

Reference: paper PMC6921677 (ACS Omega, 2019)
